Assay [1] has as its system Mycobacterium tuberculosis. In words: Antibacterial activity against Mycobacterium tuberculosis H37Rv by agar dilution method. Type of assay: functional. The method in brief: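 Agar dilution in Middlebrook 7H11 agar supplemented with OADC, following an approach similar to NCCLS guidance. MIC determined in duplicate.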
In general terms: In agar dilution the substance is mixed into plates at graded concentrations.

Assay [2] deals with Mycolicibacterium smegmatis. In words: Antibacterial activity against Mycobacterium smegmatis ATCC 14468 by agar dilution method. In kind it is functional. The procedure, abridged:
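Agar dilution on Middlebrook 7H11 agar with OADC supplement, following an NCCLS-type procedure; MIC read in duplicate.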

A short description of assay [3]: Inhibition of Mycobacterium smegmatis DNA gyrase assessed as inhibition of relaxed circular pUC18 supercoiling activity by agarose gel electrophoresis. More on the design: species or system Mycolicibacterium smegmatis. The method in brief:
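Gyrase purified from M. smegmatis, pre-incubated with compound in DMSO. Then 400 ng relaxed pUC18 added in 35 mM Tris-HCl pH 7.5, 5 mM MgCl2, 25 mM potassium glutamate, 2 mM spermidine, 2 mM ATP, BSA, yeast tRNA and 5% glycerol. Incubated 30 min at 37 °C; read-out by agarose gel electrophoresis. Ciprofloxacin and 5% DMSO reactions run as controls.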

Values after ≈ are worked out from the molar mass of the structure shown.

For `O=C(O)c1cn(-c2ccc(F)cc2)c2cc(N3CCC4(CC3)OCCO4)c([N+](=O)[O-])cc2c1=O`, the MIC in assay [1] turned out to be 6.67 µM (≈ 3.13 µg/mL); in assay [2], 26.6 µM (≈ 12.5 µg/mL).

Regarding `CC(C)(C)n1cc(C(=O)O)c(=O)c2cc([N+](=O)[O-])c(N3CCn4cc(C(=O)O)nc4C3)cc21`, the MIC is 6.87 µM (≈ 3.13 µg/mL) in assay [1] and 54.9 µM (≈ 25 µg/mL) in assay [2].

Regarding `O=C(O)c1cn(-c2ccc(F)cc2)c2cc(N3CCN(C(c4ccccc4)c4ccc(Cl)cc4)CC3)c([N+](=O)[O-])cc2c1=O` (configuration not stated), the figures for the MIC in assay [1] and in assay [2] were 10.2 µM (≈ 6.25 µg/mL) and 40.8 µM (≈ 25 µg/mL), respectively.

For `CCN(CC)C(=O)C1CCCN(c2cc3c(cc2[N+](=O)[O-])c(=O)c(C(=O)O)cn3-c2ccc(F)cc2)C1` (configuration not stated), the MIC in assay [1] was found to be 6.13 µM (≈ 3.13 µg/mL); in assay [2] it was 24.5 µM (≈ 12.5 µg/mL).

In the case of `CC(C)(C)n1cc(C(=O)O)c(=O)c2cc([N+](=O)[O-])c(N3CCN(C(=O)C4COc5ccccc5O4)CC3)cc21` (configuration not stated), the figures for the MIC in assay [1] and in assay [2] were 5.83 µM (≈ 3.13 µg/mL) and 23.3 µM (≈ 12.5 µg/mL), respectively.

`Cc1onc(-c2c(F)cccc2F)c1C(=O)N1CCN(c2cc3c(cc2[N+](=O)[O-])c(=O)c(C(=O)O)cn3-c2ccc(F)cc2)CC1`: the MIC turned out to be 4.94 µM (≈ 3.13 µg/mL) in assay [1] and 19.7 µM (≈ 12.5 µg/mL) in assay [2].

`CC1CN(c2cc3c(cc2[N+](=O)[O-])c(=O)c(C(=O)O)cn3C2CC2)CC(C)O1` (configuration not stated): the MIC was 2.01 µM (≈ 0.779 µg/mL) in assay [1] and 8.08 µM (≈ 3.13 µg/mL) in assay [2].

For the molecule `CC(C)(C)n1cc(C(=O)O)c(=O)c2cc([N+](=O)[O-])c(N3CCSCC3)cc21`, the results for the minimal inhibitory concentration (MIC) in assay [1] and in assay [2] were 7.99 µM (≈ 3.13 µg/mL) and 31.9 µM (≈ 12.5 µg/mL), respectively.

Take `O=C(O)c1cn(-c2ccc(F)cc2)c2cc(N3CCC(n4c(=O)[nH]c5cc(Cl)ccc54)CC3)c([N+](=O)[O-])cc2c1=O`: the MIC in assay [1] was determined as 5.42 µM (≈ 3.13 µg/mL); in assay [2], 43.3 µM (≈ 25 µg/mL).

As to `CC(C)(C)NC(=O)C1c2ccccc2CCN1c1cc2c(cc1[N+](=O)[O-])c(=O)c(C(=O)O)cn2C1CC1` (configuration not stated), the MIC in assay [1] amounted to 1.55 µM (≈ 0.782 µg/mL); in assay [2], 3.09 µM (≈ 1.56 µg/mL). Besides, the IC50 in assay [3] was determined as 30 µg/mL (≈ 59.5 µM).

Regarding `O=C(O)c1cn(C2CC2)c2cc(N3CCSCC3)c([N+](=O)[O-])cc2c1=O`, the MIC in assay [1] turned out to be 4.17 µM (≈ 1.57 µg/mL); in assay [2], 33.3 µM (≈ 12.5 µg/mL).

As for `CC1CN(c2cc3c(cc2[N+](=O)[O-])c(=O)c(C(=O)O)cn3C(C)(C)C)CC(C)O1` (configuration not stated), the MIC in assay [1] came to 7.76 µM (≈ 3.13 µg/mL); in assay [2] it was 31 µM (≈ 12.5 µg/mL).

Take `CC(C)(C)n1cc(C(=O)O)c(=O)c2cc([N+](=O)[O-])c(N3CCC(O)(c4ccc(Cl)cc4)CC3)cc21`: the MIC stood at 6.26 µM (≈ 3.13 µg/mL) in assay [1] and 25 µM (≈ 12.5 µg/mL) in assay [2].

On to `CC(C)(C)n1cc(C(=O)O)c(=O)c2cc([N+](=O)[O-])c(N3CCN(Cc4ccc5c(c4)OCO5)CC3)cc21`, for which the MIC was 3.07 µM (≈ 1.56 µg/mL) in assay [1] and 24.6 µM (≈ 12.5 µg/mL) in assay [2].

On to `COc1ccc(CC2C3=C(CCCC3)CCN2c2cc3c(cc2[N+](=O)[O-])c(=O)c(C(=O)O)cn3-c2ccc(F)cc2)cc1` (configuration not stated), for which the minimum inhibitory concentration (MIC) in assay [1] was 5.36 µM (≈ 3.13 µg/mL); in assay [2], 21.4 µM (≈ 12.5 µg/mL).

As to `CC(C)(C)n1cc(C(=O)O)c(=O)c2cc([N+](=O)[O-])c(N3CCC(n4c(=O)[nH]c5cc(Cl)ccc54)CC3)cc21`, the MIC is 5.79 µM (≈ 3.13 µg/mL) in assay [1] and 23.1 µM (≈ 12.5 µg/mL) in assay [2].

Turning to `O=C(O)c1cn(-c2ccc(F)cc2)c2cc(N3CCSCC3)c([N+](=O)[O-])cc2c1=O`, the MIC in assay [1] came to 14.6 µM (≈ 6.25 µg/mL); in assay [2], 29.1 µM (≈ 12.5 µg/mL).

Regarding `O=C(O)c1cn(-c2ccc(F)cc2)c2cc(N3CCN(C(=O)c4ccco4)CC3)c([N+](=O)[O-])cc2c1=O`, the MIC in assay [1] was found to be 6.18 µM (≈ 3.13 µg/mL); in assay [2], 24.7 µM (≈ 12.5 µg/mL).

As to `CCN(CC)C(=O)C1CCCN(c2cc3c(cc2[N+](=O)[O-])c(=O)c(C(=O)O)cn3C(C)(C)C)C1` (configuration not stated), the MIC in assay [1] worked out at 6.62 µM (≈ 3.13 µg/mL); in assay [2] it was 26.4 µM (≈ 12.5 µg/mL).

`CC(C)(C)n1cc(C(=O)O)c(=O)c2cc([N+](=O)[O-])c(N3CCN(C(c4ccccc4)c4ccc(Cl)cc4)CC3)cc21` (configuration not stated): the MIC in assay [1] amounted to 5.44 µM (≈ 3.13 µg/mL); in assay [2], 10.9 µM (≈ 6.25 µg/mL). Further, in assay [3], the IC50 was found to be 30 µg/mL (≈ 52.2 µM).

Turning to `O=C(O)c1cn(-c2ccc(F)cc2)c2cc(N3CCC(O)(c4ccc(Cl)cc4)CC3)c([N+](=O)[O-])cc2c1=O`, the results for the MIC in assay [1] and in assay [2] were 5.82 µM (≈ 3.13 µg/mL) and 23.2 µM (≈ 12.5 µg/mL), respectively.

On to `Cc1onc(-c2c(F)cccc2F)c1C(=O)N1CCN(c2cc3c(cc2[N+](=O)[O-])c(=O)c(C(=O)O)cn3C2CC2)CC1`, for which the results for the MIC in assay [1] and in assay [2] were 2.69 µM (≈ 1.56 µg/mL) and 10.8 µM (≈ 6.25 µg/mL), respectively.

Consider `CCN(CC)C(=O)C1CCCN(c2cc3c(cc2[N+](=O)[O-])c(=O)c(C(=O)O)cn3C2CC2)C1` (configuration not stated), for which the MIC in assay [1] is 3.42 µM (≈ 1.56 µg/mL); in assay [2] it was 6.86 µM (≈ 3.13 µg/mL).

For the molecule `CN1CCN(c2cc3c(cc2[N+](=O)[O-])c(=O)c(C(=O)O)cn3C(C)(C)C)CC1c1ccccc1` (configuration not stated), the values for the MIC in assay [1] and in assay [2] were 16.1 µM (≈ 7.47 µg/mL) and 64.4 µM (≈ 29.9 µg/mL), respectively.

On to `O=C(O)c1cn2c(n1)CN(c1cc3c(cc1[N+](=O)[O-])c(=O)c(C(=O)O)cn3-c1ccc(F)cc1)CC2`, for which the MIC in assay [1] was found to be 12.7 µM (≈ 6.25 µg/mL); in assay [2] it was 50.7 µM (≈ 25 µg/mL).

Turning to `CC(C)(C)n1cc(C(=O)O)c(=O)c2cc([N+](=O)[O-])c(N3CCC4(CC3)OCCO4)cc21`, the MIC in assay [1] turned out to be 7.45 µM (≈ 3.21 µg/mL); in assay [2] it was 29 µM (≈ 12.5 µg/mL).

For the molecule `O=C(O)c1cn(-c2ccc(F)cc2)c2cc(N3CCN(Cc4ccc5c(c4)OCO5)CC3)c([N+](=O)[O-])cc2c1=O`, the figures for the MIC in assay [1] and in assay [2] were 2.85 µM (≈ 1.56 µg/mL) and 22.9 µM (≈ 12.5 µg/mL), respectively.

Consider `CN1CCN(c2cc3c(cc2[N+](=O)[O-])c(=O)c(C(=O)O)cn3-c2ccc(F)cc2)CC1c1ccccc1` (configuration not stated), for which the MIC in assay [1] amounted to 6.23 µM (≈ 3.13 µg/mL); in assay [2], 24.9 µM (≈ 12.5 µg/mL).

Regarding `COc1ccc(CC2C3=C(CCCC3)CCN2c2cc3c(cc2[N+](=O)[O-])c(=O)c(C(=O)O)cn3C2CC2)cc1` (configuration not stated), the figures for the MIC in assay [1] and in assay [2] were 3.04 µM (≈ 1.61 µg/mL) and 24.3 µM (≈ 12.9 µg/mL), respectively.

Turning to `COc1ccc(CC2C3=C(CCCC3)CCN2c2cc3c(cc2[N+](=O)[O-])c(=O)c(C(=O)O)cn3C(C)(C)C)cc1` (configuration not stated), the figures for the MIC in assay [1] and in assay [2] were 5.74 µM (≈ 3.13 µg/mL) and 22.9 µM (≈ 12.5 µg/mL), respectively.

Regarding `O=C(O)c1cn(C2CC2)c2cc(N3CCN(C(=O)C4COc5ccccc5O4)CC3)c([N+](=O)[O-])cc2c1=O` (configuration not stated), the results for the MIC in assay [1] and in assay [2] were 2.99 µM (≈ 1.56 µg/mL) and 12 µM (≈ 6.25 µg/mL), respectively.

For `CC(C)(C)n1cc(C(=O)O)c(=O)c2cc([N+](=O)[O-])c(N3CCC(N4CCCCC4)CC3)cc21`, the MIC in assay [1] came out at 6.86 µM (≈ 3.13 µg/mL); in assay [2] it was 27.4 µM (≈ 12.5 µg/mL).

For the molecule `O=C(O)c1cn(C2CC2)c2cc(N3CCC(n4c(=O)[nH]c5cc(Cl)ccc54)CC3)c([N+](=O)[O-])cc2c1=O`, the MIC amounted to 1.49 µM (≈ 0.781 µg/mL) in assay [1] and 2.97 µM (≈ 1.56 µg/mL) in assay [2]. The IC50 in assay [3] worked out at 20 µg/mL (≈ 38.2 µM).

Take `O=C(O)c1cn(-c2ccc(F)cc2)c2cc(N3CCC(N4CCCCC4)CC3)c([N+](=O)[O-])cc2c1=O`: the MIC in assay [1] was 6.33 µM (≈ 3.13 µg/mL); in assay [2] it was 25.3 µM (≈ 12.5 µg/mL).

On to `CC(C)(C)NC(=O)C1c2ccccc2CCN1c1cc2c(cc1[N+](=O)[O-])c(=O)c(C(=O)O)cn2C(C)(C)C` (configuration not stated), for which the MIC in assay [1] came out at 12 µM (≈ 6.25 µg/mL); in assay [2] it was 24 µM (≈ 12.5 µg/mL).

`O=C(O)c1cn(C2CC2)c2cc(N3CCC4(CC3)OCCO4)c([N+](=O)[O-])cc2c1=O`: the MIC in assay [1] came to 3.76 µM (≈ 1.56 µg/mL); in assay [2], 15.1 µM (≈ 6.25 µg/mL).

As to `CC(C)(C)n1cc(C(=O)O)c(=O)c2cc([N+](=O)[O-])c(N3CCN(C(=O)c4ccco4)CC3)cc21`, the values for the MIC in assay [1] and in assay [2] were 6.68 µM (≈ 3.13 µg/mL) and 13.3 µM (≈ 6.25 µg/mL), respectively. The IC50 in assay [3] was 30 µg/mL (≈ 64 µM).

Take `CC(C)(C)NC(=O)C1c2ccccc2CCN1c1cc2c(cc1[N+](=O)[O-])c(=O)c(C(=O)O)cn2-c1ccc(F)cc1` (configuration not stated): the minimal inhibitory concentration (MIC) in assay [1] was 5.6 µM (≈ 3.13 µg/mL); in assay [2] it was 22.4 µM (≈ 12.5 µg/mL).

In the case of `O=C(O)c1cn(C2CC2)c2cc(N3CCN(C(c4ccccc4)c4ccc(Cl)cc4)CC3)c([N+](=O)[O-])cc2c1=O` (configuration not stated), the MIC in assay [1] and in assay [2] was 5.59 µM (≈ 3.12 µg/mL) throughout.

In general, MIC refers to the lowest concentration that inhibits growth of the organism. High values mean a need for much substance, low ones inhibition by little substance. One may read the IC50 as the concentration needed to halve the response being measured.

Source of the values: ChEMBL document CHEMBL1152865, “Synthesis and antimycobacterial activities of novel 6-nitroquinolone-3-carboxylic acids” (Eur J Med Chem, 2009).
